Reference: ChEMBL document CHEMBL1806467 (Bioorg Med Chem Lett, 2011)
≈ marks a conversion by molar mass, not a printed value. Calls of active or inactive are those of the source. The calls are words filed in the database; no cut-off is given here.

How the values were obtained:
[1] = Aqueous solubility of the compound at pH 7.4; assay type: physicochemical; conditions: buffer
[2] = Half life in human liver microsomes after 30 mins; assay type: ADME, Microsome
Method in brief: (§1)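 Drug incubated with liver microsomes of the stated species (rat, nude mouse, human) for 30 min; half-life of drug determined.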

[3] = Half life in nude mouse liver microsomes after 30 mins; assay type: ADME, Microsome; method in brief: as §1
[4] = Half life in rat liver microsomes after 30 mins; assay type: ADME, Microsome; method in brief: as §1
[5] = organism: Mus musculus; conditions: MDA-MB-361, 25 mg/kg
[6] = organism: Mus musculus; conditions: MDA-MB-361, 25 mg/kg; remark: listed apart in the source
[7] = organism: Mus musculus; conditions: MDA-MB-361, 25 mg/kg; remark: listed apart in the source
[8] = organism: Mus musculus; conditions: MDA-MB-361, 25 mg/kg; remark: listed apart in the source
[9] = organism: Mus musculus; conditions: MDA-MB-361, 25 mg/kg; remark: listed apart in the source
[10] = organism: Mus musculus; conditions: MDA-MB-361, 10 mg/kg
[11] = organism: Mus musculus; conditions: MDA-MB-361, 10 mg/kg; remark: listed apart in the source
[12] = organism: Mus musculus; conditions: MDA-MB-361, 10 mg/kg; remark: listed apart in the source
[13] = organism: Mus musculus; conditions: MDA-MB-361, 10 mg/kg; remark: listed apart in the source
[14] = organism: Mus musculus; conditions: MDA-MB-361, 10 mg/kg; remark: listed apart in the source
[15] = biological target: Serine/threonine-protein kinase mTOR (Homo sapiens, UniProt P42345); assay: Inhibition of mTOR
[16] = system: Mus musculus; assay: In vivo inhibition of PI3K/mTOR in human MDA-MB-361 cells xenografted nude mouse assessed as induction of cleaved poly-adenosine-diphosphate-ribose polymerase at 50 mg/kg, iv after 8 hrs by immunoblotting; assay type: functional, organism-based; set-up: dose 50 mg/kg
[17] = system: MDA-MB-361; assay: cells; conditions: Homo sapiens, MDA-MB-361, 72 h
[18] = system: PC-3; assay: cells; conditions: Homo sapiens, PC-3, 72 h
[19] = biological target: Phosphatidylinositol 4,5-bisphosphate 3-kinase catalytic subunit alpha isoform (Homo sapiens, UniProt P42336); assay: Inhibition of human PI3Kalpha expressed in SF9 insect cells after 2 hrs by fluorescence polarization assay
Phosphatidylinositol 4,5-bisphosphate 3-kinase catalytic subunit alpha isoform, sequence (P42336 whole entry, canonical isoform): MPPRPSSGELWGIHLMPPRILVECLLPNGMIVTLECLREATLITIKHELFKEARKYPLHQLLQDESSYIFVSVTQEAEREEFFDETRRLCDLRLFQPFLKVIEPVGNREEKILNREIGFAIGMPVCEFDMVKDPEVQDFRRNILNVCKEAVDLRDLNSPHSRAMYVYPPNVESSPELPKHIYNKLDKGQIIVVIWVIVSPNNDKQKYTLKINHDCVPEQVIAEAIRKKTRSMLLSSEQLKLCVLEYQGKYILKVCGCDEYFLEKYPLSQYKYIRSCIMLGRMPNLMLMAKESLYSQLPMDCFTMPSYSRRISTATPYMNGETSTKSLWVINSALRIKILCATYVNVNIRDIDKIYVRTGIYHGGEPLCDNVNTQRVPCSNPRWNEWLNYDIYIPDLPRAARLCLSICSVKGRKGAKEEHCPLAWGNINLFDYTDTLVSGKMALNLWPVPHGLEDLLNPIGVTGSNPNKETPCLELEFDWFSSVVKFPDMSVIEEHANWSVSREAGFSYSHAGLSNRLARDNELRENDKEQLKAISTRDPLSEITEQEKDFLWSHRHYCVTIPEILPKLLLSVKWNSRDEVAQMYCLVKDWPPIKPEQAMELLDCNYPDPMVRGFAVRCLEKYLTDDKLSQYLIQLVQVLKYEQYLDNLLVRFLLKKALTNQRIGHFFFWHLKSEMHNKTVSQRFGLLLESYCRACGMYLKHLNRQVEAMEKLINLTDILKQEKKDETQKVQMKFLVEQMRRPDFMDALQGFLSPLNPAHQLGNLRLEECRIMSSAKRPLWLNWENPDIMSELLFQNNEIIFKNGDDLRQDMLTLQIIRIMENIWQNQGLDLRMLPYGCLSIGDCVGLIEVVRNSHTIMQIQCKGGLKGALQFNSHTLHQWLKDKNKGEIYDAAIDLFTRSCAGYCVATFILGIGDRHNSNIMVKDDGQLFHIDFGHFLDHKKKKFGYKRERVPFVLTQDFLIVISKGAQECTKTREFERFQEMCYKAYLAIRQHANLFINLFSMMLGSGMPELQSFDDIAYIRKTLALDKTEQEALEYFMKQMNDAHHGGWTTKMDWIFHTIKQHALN

| Structure (SMILES) | solubility [1] | half-life [2] | half-life [3] | half-life [4] | IC50 [17] | IC50 [18] | also measured |
| --- | --- | --- | --- | --- | --- | --- | --- |
| CN(C)C1CCN(C(=O)c2ccc(NC(=O)Nc3ccc(-c4nc(N5CCOCC5)nc(N5CCOCC5)n4)cc3)cc2)CC1 [GEDATOLISIB] | 15 µg/mL (≈ 24.4 µM) | > 30 min | > 30 min | > 30 min |  |  | inhibition [5]: Active; inhibition [6]: Active; inhibition [7]: Active; inhibition [8]: Active; inhibition [9]: Active; inhibition [10]: Active; inhibition [11]: Active; inhibition [12]: Active; inhibition [13]: Active; inhibition [14]: Active |
| CCn1nnc2c(N3CCOCC3)nc(-c3ccc(NC(=O)Nc4ccc(C(=O)N5CCN(C)CC5)cc4)cc3)nc21 |  | > 30 min | > 30 min |  | 8 nM |  | IC50 [15]: 2 nM; inhibition [16]: Active |
| CNCCN(C)C(=O)c1ccc(NC(=O)Nc2ccc(-c3nc(OC)nc(N4CCOCC4)n3)cc2)cc1 | > 100 µg/mL | > 30 min | > 30 min | > 30 min | 110 nM | 374 nM |  |
| COc1nc(-c2ccc(NC(=O)Nc3ccc(C(=O)NCCN(C)C)cc3)cc2)nc(N2CCOCC2)n1 | > 100 µg/mL | > 30 min | > 30 min | > 30 min | < 31 nM | 71 nM |  |
| CC(C)Oc1nc(-c2ccc(NC(=O)Nc3ccc(C(=O)NCCN(C)C)cc3)cc2)nc(N2CCOCC2)n1 | 3 µg/mL (≈ 5.47 µM) | > 30 min | > 30 min | > 30 min | 11 nM | 41 nM | IC50 [15]: 0.4 nM |
| O=C(Nc1ccc(C(=O)NCCN2CCCC2)cc1)Nc1ccc(-c2nc(O[C@H]3CCOC3)nc(N3CCOCC3)n2)cc1 | 23 µg/mL (≈ 38.2 µM) | > 30 min | > 30 min | 28 min | 8 nM | 27 nM | IC50 [15]: 0.3 nM |
| CN(C)CCN(C)C(=O)c1ccc(NC(=O)Nc2ccc(-c3nc(O[C@H]4CCOC4)nc(N4CCOCC4)n3)cc2)cc1 | > 100 µg/mL | > 30 min | > 30 min | 27 min |  |  | inhibition [5]: Active; inhibition [6]: Active; inhibition [7]: Active; inhibition [8]: Active; inhibition [9]: Active |
| COc1nc(-c2ccc(NC(=O)Nc3ccc(C(=O)NCCN4CCCCC4)cc3)cc2)nc(N2CCOCC2)n1 | > 100 µg/mL | > 30 min | > 30 min | > 30 min | < 31 nM | 69 nM |  |
| CN(C)C1CCN(C(=O)c2ccc(NC(=O)Nc3ccc(-c4nc(O[C@H]5CCOC5)nc(N5CCOCC5)n4)cc3)cc2)CC1 |  | 18 min | > 30 min |  |  |  |  |
| CN1CCN(C(=O)c2ccc(NC(=O)Nc3ccc(-c4nc(O[C@H]5CCOC5)nc(N5CCOCC5)n4)cc3)cc2)CC1 | 1 µg/mL (≈ 1.7 µM) | 15 min | > 30 min | 20 min |  |  |  |
| CC(C)Oc1nc(-c2ccc(NC(=O)Nc3ccc(C(=O)N4CCN(C)CC4)cc3)cc2)nc(N2CCOCC2)n1 |  | > 30 min | > 30 min | 17 min |  |  |  |
| CN1CCN(C(=O)c2ccc(NC(=O)Nc3ccc(-c4nc(OC5COC5)nc(N5CCOCC5)n4)cc3)cc2)CC1 | 4 µg/mL (≈ 6.96 µM) |  |  | > 30 min |  |  |  |
| COc1nc(-c2ccc(NC(=O)Nc3ccc(C(=O)N4CCN(C)CC4)cc3)cc2)nc(N2CCOCC2)n1 | 3 µg/mL (≈ 5.63 µM) | > 30 min | > 30 min | 16 min | 35 nM | 91 nM | IC50 [19]: 1.2 nM |
| CC(C)Oc1nc(-c2ccc(NC(=O)Nc3ccc(C(=O)N(C)CCN(C)C)cc3)cc2)nc(N2CCOCC2)n1 | 15 µg/mL (≈ 26.7 µM) | > 30 min | 23 min | > 30 min |  |  |  |
| CN1C2CCC1CC(Oc1nc(-c3ccc(NC(=O)Nc4ccc(C(N)=O)cc4)cc3)nc(N3CCOCC3)n1)C2 (stereo not drawn) | 62 µg/mL (≈ 111 µM) |  |  | 4 min |  |  |  |
| CN1CCN(C(=O)c2ccc(NC(=O)Nc3ccc(-c4nc(N5CCOCC5)[nH]c(=O)n4)cc3)cc2)CC1 |  |  |  | > 30 min | > 1000 nM | > 1000 nM |  |
| COc1nc(-c2ccc(NC(=O)Nc3ccc(C(=O)N(C)CCN(C)C)cc3)cc2)nc(N2CCOCC2)n1 | > 100 µg/mL | > 30 min | > 30 min | 15 min | 15 nM | 34 nM |  |
| COc1nc(-c2ccc(NC(=O)Nc3ccc(C(=O)N4CCNC(C)(C)C4)cc3)cc2)nc(N2CCOCC2)n1 | 61 µg/mL (≈ 112 µM) | > 30 min | > 30 min | 29 min | 30 nM | 111 nM | IC50 [19]: 1.4 nM; IC50 [15]: 18.5 nM |
| O=C(Nc1ccc(C(=O)NCCN2CCCCC2)cc1)Nc1ccc(-c2nc(O[C@H]3CCOC3)nc(N3CCOCC3)n2)cc1 | 1 µg/mL (≈ 1.62 µM) | > 30 min | > 30 min | 27 min | 5 nM | 18 nM | IC50 [15]: 0.4 nM |
